The text below walks through data of ChEMBL document CHEMBL1149433, “PABA/NO as an anticancer lead: analogue synthesis, structure revision, solution chemistry, reactivity toward glutathione, and in vitro activity” (J Med Chem, 2006).

In brackets after ≈: the same amount, converted by molar mass. Activity calls are given as the source filed them. The rule behind the calls is not given here.

Data set [1] in a line: Solubility in phosphate buffer at 37 degC. The class given is physicochemical. In short, it runs like this: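 Maximum solubility was measured in 0.1 M phosphate buffer at pH 7.4 and 37 °C.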
For data set [2], the system named is OVCAR-3. As to the kind of experiment: Cytotoxicity against human ovarian cancer OVACAR3 cell line. It counts as functional. The following applies: for CC50: read-out: LC50 (the source's name). In short, it runs like this:
(§1)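 Cells grown 24 h at 37 °C in RPMI 1640 with 5% FBS and 2 mM L-glutamine before dosing. Compounds were diluted from DMSO stocks to 10^-8 to 10^-4 M (five log concentrations) and incubated 48 h. Cells were TCA-fixed and stained with sulforhodamine B, with OD read at 515 nm. GI50, TGI and LC50 come from percent growth versus log concentration curves.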

The test system of the next data set is NIH3T3. In words: Cytotoxicity against mouse embryonic fibroblast NIH3T3 cell line. The class given is functional, cell-based.
The next data set deals with HL-60. In words: Inhibition of human myeloid leukemia HL60 cell viability. It counts as functional, cell-based.
Data set [3] has as its system HCT-15. As to the kind of experiment: Cytotoxicity against human colon cancer HCT15 cell line. The class given is functional. The following applies: for CC50: read-out: LC50 (the source's name). The essentials:
as §1

Data set [4] relates to LOX IMVI. As to the kind of experiment: Cytotoxicity against human melanoma cancer LOXIMVI cell line. The class given is functional. The essentials: as §1
For data set [5], the system named is CAKI-1. As to the kind of experiment: Cytotoxicity against human renal cancer CAKI1 cell line. As to conditions: for CC50: read-out: LC50 (the source's name). It counts as functional. In short, it runs like this: as §1
Data set [6] has as its system OVCAR-3. In words: Cytotoxicity against human ovarian cancer OVACAR3 cell line at 100 uM. It counts as functional, cell-based. In short, it runs like this: as §1
For data set [7], the system named is LOX IMVI. As to the kind of experiment: Cytotoxicity against human melanoma cancer LOXIMVI cell line at 100 uM. The class given is functional, cell-based. In short, it runs like this:
as §1

Data set [8] concerns CAKI-1. As to the kind of experiment: Cytotoxicity against human renal cancer CAKI1 cell line at 100 uM. It counts as functional, cell-based. In short, it runs like this: as §1
The subject of data set [9] is HCT-15. As to the kind of experiment: Cytotoxicity against human colon cancer HCT15 cell line at 100 uM. It counts as functional, cell-based. The essentials: as §1

Take `CN(C)/[N+]([O-])=N/Oc1cc(Nc2ccc(C(=O)O)cc2)c([N+](=O)[O-])cc1[N+](=O)[O-]`: in data set [1], the solubility – broadly, the concentration that dissolves in the medium under given conditions – was over 3000 µM. Also, in the data set with OVCAR-3 [2], it took 5.5 µM to inhibit growth by half (GI50), net growth stopped (TGI) at 9 µM and the CC50 was 100 µM. In addition, the IC50 (commonly the point on the concentration scale where inhibition reaches its midpoint) with NIH3T3 stood at 73 µM. The IC50 with HL-60 was 9.1 µM.

`CN(C)/[N+]([O-])=N/Oc1cc(Nc2cccc(C(=O)O)c2)c([N+](=O)[O-])cc1[N+](=O)[O-]` showed a solubility in data set [1] of over 2000 µM. Further, in the data set with HCT-15 [3], growth was halved (GI50) at 20 µM, total growth inhibition (TGI) required 36 µM and the CC50 was 68 µM. The compound further gave an LC50 (concentration giving 50% net cell kill) with LOX IMVI [4] of 60 µM. Moreover, in the data set with OVCAR-3 [2], the GI50 – broadly, the concentration at which growth is held to half of that of the control – came to 3.9 µM; the total growth inhibition concentration (TGI) (usually the concentration giving total growth inhibition) was 30 µM; the CC50 amounted to 58 µM. In addition, in the data set on CAKI-1 [5], the GI50 was 2.2 µM, the total growth inhibition concentration (TGI) amounted to 51 µM and the CC50 is over 100 µM. Further, inhibition in the data set on NIH3T3 was half-maximal at 80 µM (IC50).

For `CN(c1cccc(C(=O)O)c1)c1cc(O/N=[N+](\[O-])N(C)C)c([N+](=O)[O-])cc1[N+](=O)[O-]`, the result in the data set with OVCAR-3 [6], in the data set on LOX IMVI [7], in the data set on CAKI-1 [8] and with HCT-15 [9] was inactive. The concentration in solution in data set [1] (solubility) was 3000 µM (≈ 1260 µg/mL). In addition, the 50% inhibitory concentration (IC50) in the data set on NIH3T3 stood at 83 µM; in the data set on HL-60, 11.6 µM.

Compound `CNc1ccc(C(=O)Oc2cc(O/N=[N+](\[O-])N(C)C)c([N+](=O)[O-])cc2[N+](=O)[O-])cc1` returned a solubility in data set [1] of under 2 µM. The concentration for 50% growth inhibition (GI50) with HCT-15 [3] came to 2 µM; with LOX IMVI [4], 1.9 µM; in the data set on OVCAR-3 [2] it was 2.6 µM; in the data set on CAKI-1 [5], 1.8 µM. Moreover, the TGI in the data set on HCT-15 [3] is 5.3 µM; with LOX IMVI [4] it was 4.4 µM; in the data set with OVCAR-3 [2] it was 6.9 µM; with CAKI-1 [5], 4 µM. For the same compound, the CC50 in the data set with HCT-15 [3] turned out to be 19 µM; in the data set on OVCAR-3 [2] it was 2.6 µM; in the data set on CAKI-1 [5] it was 8.9 µM. For the same compound, the IC50 was 5.6 µM with NIH3T3 and 6.3 µM in the data set on HL-60.
